Molecules are shown by their SMILES. In brackets after ≈: the same amount, converted by molar mass. Activity calls are given as the source filed them. No cut-off for these calls is given here.

This is an account of results in ChEMBL document CHEMBL1147962, “Synthesis and antifungal activity of novel s-substituted 6-fluoro-4-alkyl(aryl)thioquinazoline derivatives” (Bioorg Med Chem, 2007).

Assay [1] concerns Fusarium oxysporum. Put plainly: Antifungal activity against Fusarium oxysporum at 500 ug/mL. It counts as functional.
The test system of assay [2] is Cytospora. As to the kind of experiment: Antifungal activity against Cytospora mandshurica at 500 ug/mL. It counts as functional.
In assay [3] the test system is Fusarium graminearum. As to the kind of experiment: Antifungal activity against Gibberella zeae at 500 ug/mL. The assay is classed as functional.
The subject of the next assay is Sclerotinia sclerotiorum. As to the kind of experiment: Antifungal activity against Sclerotinia sclerotiorum. The assay is classed as functional, organism-based.
In assay [4] the test system is Fusarium oxysporum. Put plainly: Antifungal activity against Fusarium oxysporum. The assay is classed as functional, organism-based. The gist of the method:
(§1)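 Preliminary fungicidal bioassay on plant-pathogenic fungi (G. zeae, F. oxysporum, C. mandshurica), with the commercial fungicide Hymexazol as reference.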

For a further assay, the system named is Thanatephorus cucumeris. Put plainly: Antifungal activity against Thanatephorus cucumeris. The assay is classed as functional, organism-based.
In assay [5] the test system is Cytospora. As to the kind of experiment: Antifungal activity against Cytospora mandshurica. The assay is classed as functional. An outline of the steps: as §1
Assay [6] has as its system Fusarium graminearum. Put plainly: Antifungal activity against Gibberella zeae. It counts as functional, organism-based.
In the next assay the test system is Rhizoctonia solani. Put plainly: Antifungal activity against Rhizoctonia solani. It counts as functional, organism-based.
In assay [7] the test system is Colletotrichum gloeosporioides. Put plainly: Antifungal activity against Colletotrichum gloeosporioides. The assay is classed as functional, organism-based.
For a further assay, the system named is Botrytis cinerea. Put plainly: Antifungal activity against Botrytis cinerea. It counts as functional, organism-based.
The test system of the next assay is Phytophthora infestans. Put plainly: Antifungal activity Phytophthora infestans. The assay is classed as functional, organism-based.
Assay [8] has as its system Fusarium oxysporum. As to the kind of experiment: Effect on mycelial reducing sugar content in Fusarium oxysporum after 12 hrs. It counts as functional. An outline of the steps: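 F. oxysporum mycelia were treated and sampled from 0.5 h to 12 h. Mycelial reducing sugar content (mg/mL) was measured at each time point against an untreated control.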
In assay [9] the test system is Fusarium oxysporum. Put plainly: Increase in membrane permeability of Fusarium oxysporum at 100 ug/mL after 5 mins. The assay is classed as functional. The gist of the method: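 F. oxysporum cells were treated and sampled from 5 min onward over a longer time course. Cell-membrane relative permeability rate (%) was measured against an untreated control, with Hymexazol as reference.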

Assay [10] has as its system Fusarium oxysporum. Put plainly: Decrease in mycelial chitinase activity assessed as D-GlcNAc content in Fusarium oxysporum after 1 hrs. The assay is classed as functional. An outline of the steps: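 F. oxysporum mycelia were treated over a time course up to 24 h and compared with an untreated control, with Hymexazol as reference fungicide. Chitinase activity was read as the D-GlcNAc content (mg/mL) produced by the enzyme in 1 h.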

Assay [11] deals with Fusarium oxysporum. As to the kind of experiment: Increase in mycelial soluble protein content in Fusarium oxysporum relative to control after 0.5 hrs. The assay is classed as functional. The gist of the method:
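Soluble protein content of treated F. oxysporum mycelia was followed from 0.5 h of exposure and expressed relative to an untreated control. Hymexazol was run alongside as reference.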

Assay [12] deals with Fusarium oxysporum. As to the kind of experiment: Inhibition of sporule germination of Fusarium oxysporum at 60 ug/mL. The assay is classed as functional. An outline of the steps: (§2)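 F. oxysporum spores were exposed to a concentration series. Germination was scored as percentage of spores germinated, and inhibition was calculated relative to an untreated control.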
The test system of assay [13] is Fusarium oxysporum. Put plainly: Decrease in mycelial chitosan content in Fusarium oxysporum after 6 hrs relative to control. It counts as functional. Also on record: scale not given: the % may be the effect or the level left. An outline of the steps: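 Chitosan content was measured as D-GlcNAc in F. oxysporum mycelia from treated cultures and read 6 h after inoculation. An untreated culture served as control and Hymexazol as the reference fungicide.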

For assay [14], the system named is Fusarium oxysporum. Put plainly: Decrease in mycelial reducing sugar content in Fusarium oxysporum after 0.5 hrs relative to control. Also on record: scale not given: the % may be the effect or the level left. It counts as functional. An outline of the steps:
(§3)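 Reducing sugar content (mg/mL) of F. oxysporum mycelia was followed over time, sampled from 0.5 h to 12 h of treatment, against an untreated control.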

For assay [15], the system named is Fusarium oxysporum. As to the kind of experiment: Decrease in mycelial reducing sugar content in Fusarium oxysporum at 6 hrs. The assay is classed as functional, organism-based. An outline of the steps:
as §3

Assay [16] has as its system Fusarium oxysporum. Put plainly: Effect on hyphal morphology of Fusarium oxysporum at 100 ug/mL. The assay is classed as functional, organism-based. An outline of the steps:
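Hyphae and cell contents of treated F. oxysporum were examined microscopically against untreated control hyphae.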

The test system of assay [17] is Fusarium oxysporum. As to the kind of experiment: Effect on sporule germination of Fusarium oxysporum at 100 ug/mL. It counts as functional. The gist of the method:
as §2

The term inhibition denotes the change of the read-out against control, counted positive when it falls. For `Fc1ccc2ncnc(SCc3ccc(Cl)nc3)c2c1`, the inhibition at 500 µg/mL in the assay on Fusarium oxysporum [1] was 21.9%; in the assay with Cytospora [2], 38.5%; in the assay on Fusarium graminearum [3], 16.3%.
What is called EC50 is the midpoint of the concentration-response curve. For `CCCSc1ncnc2ccc(F)cc12`, the EC50 in the assay with Sclerotinia sclerotiorum is 17.1 µg/mL (≈ 76.9 µM); in the assay on Fusarium oxysporum [4] it was 25.1 µg/mL (≈ 113 µM); in the assay with Thanatephorus cucumeris, 46.2 µg/mL (≈ 208 µM); in the assay on Cytospora [5] it was 25.8 µg/mL (≈ 116 µM); in the assay with Fusarium graminearum [6] it was 30.1 µg/mL (≈ 135 µM); in the assay on Rhizoctonia solani it was 29.2 µg/mL (≈ 131 µM). In addition, the EC50 was 40.1 µg/mL (≈ 180 µM) in assay [7], 13 µg/mL (≈ 58.5 µM) in the assay with Botrytis cinerea and 26.9 µg/mL (≈ 121 µM) in the assay with Phytophthora infestans. Also, the inhibition at 500 µg/mL was determined as 89.3% with Fusarium oxysporum [1], 94.8% in the assay with Cytospora [2] and 96.4% in the assay on Fusarium graminearum [3].
Turning to `CCOC(=O)CSc1ncnc2ccc(F)cc12`, the inhibition at 500 µg/mL in the assay on Fusarium oxysporum [1] turned out to be 20.3%; in the assay on Cytospora [2], 30.1%; in the assay with Fusarium graminearum [3] it was 13.3%.
`Cc1cc(O)no1` [HYMEXAZOL]: the values for the EC50 with Sclerotinia sclerotiorum and with Botrytis cinerea were 5.1 µg/mL (≈ 51.5 µM) and 4.6 µg/mL (≈ 46.4 µM), respectively. For the same compound, the inhibition at 500 µg/mL with Fusarium oxysporum [1] turned out to be 91.3%; in the assay with Cytospora [2], 91.2%; with Fusarium graminearum [3] it was 100%. Also, the Activity was found to be 0.85 mg/mL with Fusarium oxysporum [8], 6% with Fusarium oxysporum [9] and 0.0411 mg/mL in the assay with Fusarium oxysporum [10].
As for `CCSc1ncnc2ccc(F)cc12`, the EC50 in the assay with Sclerotinia sclerotiorum turned out to be 11.4 µg/mL (≈ 54.7 µM); in the assay with Fusarium oxysporum [4] it was 18.2 µg/mL (≈ 87.4 µM); in the assay with Thanatephorus cucumeris it was 30.8 µg/mL (≈ 148 µM); in the assay with Cytospora [5], 19.2 µg/mL (≈ 92.2 µM); with Fusarium graminearum [6], 12.4 µg/mL (≈ 59.5 µM); in the assay with Rhizoctonia solani it was 24.9 µg/mL (≈ 120 µM). Further, the EC50 came to 64.2 µg/mL (≈ 308 µM) in [7], 8.3 µg/mL (≈ 39.9 µM) in the assay with Botrytis cinerea and 26.8 µg/mL (≈ 129 µM) in the assay with Phytophthora infestans. Further, the Activity worked out at 33.1% in the assay on Fusarium oxysporum [11]; 6.1% with Fusarium oxysporum [13]; 19.8% with Fusarium oxysporum [14]; 0.67 mg/mL with Fusarium oxysporum [8]; 6.5% in the assay with Fusarium oxysporum [17]; 12% with Fusarium oxysporum [9]. In addition, the Activity in the assay with Fusarium oxysporum [10] came out at 0.0364 mg/mL. Moreover, the inhibition at 60 µg/mL in the assay with Fusarium oxysporum [12] came to 32.9%. The inhibition at 500 µg/mL in the assay with Fusarium oxysporum [1] came out at 98.5%; in the assay with Cytospora [2], 100%; in the assay on Fusarium graminearum [3], 100%. Also, the result with Fusarium oxysporum [15] and in the assay with Fusarium oxysporum [16] was Active.
For `C=CCSc1ncnc2ccc(F)cc12`, the EC50 in the assay on Sclerotinia sclerotiorum came to 35.2 µg/mL (≈ 160 µM); with Fusarium oxysporum [4], 32.2 µg/mL (≈ 146 µM); in the assay with Thanatephorus cucumeris it was 40.6 µg/mL (≈ 184 µM); in the assay with Cytospora [5], 23.3 µg/mL (≈ 106 µM); in the assay on Fusarium graminearum [6], 37 µg/mL (≈ 168 µM); in the assay on Rhizoctonia solani it was 46.3 µg/mL (≈ 210 µM). Also, the EC50 in assay [7] worked out at 21.4 µg/mL (≈ 97.2 µM); in the assay on Botrytis cinerea it was 42.4 µg/mL (≈ 192 µM); with Phytophthora infestans it was 51.2 µg/mL (≈ 232 µM). Moreover, the inhibition at 500 µg/mL was 92.3% in the assay with Fusarium oxysporum [1], 96.9% with Cytospora [2] and 100% in the assay with Fusarium graminearum [3].
Regarding `COc1ccc(C(=O)CSc2ncnc3ccc(F)cc23)c(OC)c1OC`, the inhibition at 500 µg/mL in the assay on Fusarium oxysporum [1] is 5.3%; with Cytospora [2], 11.2%; in the assay with Fusarium graminearum [3] it was 6.2%.
For `Fc1ccc2ncnc(SCc3ccccc3)c2c1` the same measures were 18.9%, 21.4% and 15%.
As to `Fc1ccc2ncnc(SCc3ccc(Cl)cc3)c2c1`, the values for the inhibition at 500 µg/mL with Fusarium oxysporum [1], in the assay with Cytospora [2] and with Fusarium graminearum [3] were 5.9%, 11.8% and 7.6%, respectively.
